From ChEMBL document CHEMBL1144562, “Synthesis of a new class of 2-anilino substituted nicotinyl arylsulfonylhydrazides as potential anticancer and antibacterial agents” (2007)
≈ marks a conversion by molar mass, not a printed value.

Columns and labels:
Format in all cases: functional
RPMI-8226 = test: Antitumor activity against RPMI-8226 cells; conditions: Homo sapiens; for TGI: read-out: Log TGI (converted)
EKVX = test: Antitumor activity against EKVX cells; conditions: Homo sapiens; for TGI: read-out: Log TGI (converted)
[1] = Antitumor activity against LOX IMV1 cells; conditions: Homo sapiens; for TGI: read-out: Log TGI (converted)
SK-MEL-2 = test: Antitumor activity against SK-MEL-2 cells; conditions: Homo sapiens; for TGI: read-out: Log TGI (converted)
SK-MEL-5 = test: Antitumor activity against SK-MEL-5 cells; conditions: Homo sapiens; for TGI: read-out: Log TGI (converted)
Outline: (§1)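 Tested in the NCI 60-human-tumour-cell-line panel at five concentrations, in 10-fold dilutions from 10^-4 to 10^-8 M. Three parameters were taken from the dose-response data, each as log10 of the molar concentration: GI50 (50% net growth inhibition), TGI (total growth inhibition) and LC50 (50% net cell death).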

OVCAR-5 = test: Antitumor activity against OVCAR5 cells; conditions: Homo sapiens; for CC50: read-out: Log LC50 (the source's name) (converted); for TGI: read-out: Log TGI (converted)
SK-OV-3 = test: Antitumor activity against SKOV3 cells; conditions: Homo sapiens; for CC50: read-out: Log LC50 (the source's name) (converted); for TGI: read-out: Log TGI (converted); outline: as §1
A498 = test: Antitumor activity against A498 cells; conditions: Homo sapiens; for TGI: read-out: Log TGI (converted)
CAKI-1 = test: Antitumor activity against CAKI1 cells; conditions: Homo sapiens; for TGI: read-out: Log TGI (converted)
UO-31 = test: Antitumor activity against UO31 cells; conditions: Homo sapiens; for TGI: read-out: Log TGI (converted); outline: as §1
MCF7 = test: Antitumor activity against MCF7 cells; conditions: Homo sapiens; for TGI: read-out: Log TGI (converted)
NCI/ADR-RES = test: Antitumor activity against NCI/ADR-RES cells; conditions: Homo sapiens; for TGI: read-out: Log TGI (converted)
MDA-MB-231 = test: Antitumor activity against MDA-MB-231 cells; conditions: Homo sapiens; for TGI: read-out: Log TGI (converted)
Hs-578T = test: Antitumor activity against HS578T cells; conditions: Homo sapiens; for CC50: read-out: Log LC50 (the source's name) (converted); for TGI: read-out: Log TGI (converted)
BT-549 = test: Antitumor activity against BT549 cells; conditions: Homo sapiens; for TGI: read-out: Log TGI (converted)
Escherichia coli = test: Antibacterial activity against Escherichia coli MTCC 448 after 18 hrs; conditions: MTCC 448, 18 h
Outline: (§2)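 Disc diffusion (Kirby–Bauer) on Mueller-Hinton agar inoculated with fresh bacteria at 1-5 × 10^4 cfu mL-1. Compounds were dissolved in DMF at a range of concentrations, and discs were placed in triplicate. Plates were incubated at 30 °C for 18 h. MIC was taken as the lowest concentration giving no visible bacterial growth on the plate.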

Pseudomonas aeruginosa = test: Antibacterial activity against Pseudomonas aeruginosa MTCC 424 after 18 hrs; conditions: MTCC 424, 18 h; outline: as §2
MOLT-4 = test: Antitumor activity against MOLT4 cells; conditions: Homo sapiens; for TGI: read-out: Log TGI (converted)
NCI-H23 = test: Antitumor activity against NCI-H23 cells; conditions: Homo sapiens; for TGI: read-out: Log TGI (converted)
NCI-H460 = test: Antitumor activity against NCI-H460 cells; conditions: Homo sapiens; for TGI: read-out: Log TGI (converted)
HCT-116 = test: Antitumor activity against HCT116 cells; conditions: Homo sapiens; for TGI: read-out: Log TGI (converted)
SF-295 = test: Antitumor activity against SF295 cells; conditions: Homo sapiens; for CC50: read-out: Log LC50 (the source's name) (converted); for TGI: read-out: Log TGI (converted)
IGROV-1 = test: Antitumor activity against IGROV1 cells; conditions: Homo sapiens
NCI-H522 = test: Antitumor activity against NCI-H522 cells; conditions: Homo sapiens
[2] = read-out: Log LC50 (the source's name) (converted)

O=C(NNS(=O)(=O)c1ccc(Cl)cc1Cl)c1cccnc1Nc1ccc(Cl)cc1
GI50 (RPMI-8226): 17.8 µM
LC50 (RPMI-8226): > 100 µM
TGI (RPMI-8226): 53.7 µM
GI50 (EKVX): 26.3 µM
LC50 (EKVX): > 100 µM
TGI (EKVX): > 100 µM
GI50 [1]: 20.9 µM
LC50 [1]: > 100 µM
TGI [1]: 46.8 µM
GI50 (SK-MEL-2): 18.6 µM
LC50 (SK-MEL-2): 97.7 µM
TGI (SK-MEL-2): 42.7 µM
GI50 (SK-MEL-5): 14.1 µM
LC50 (SK-MEL-5): 61.7 µM
TGI (SK-MEL-5): 29.5 µM
GI50 (OVCAR-5): 26.3 µM
CC50 (OVCAR-5): > 100 µM
TGI (OVCAR-5): 77.6 µM
GI50 (SK-OV-3): 17 µM
CC50 (SK-OV-3): > 100 µM
TGI (SK-OV-3): 52.5 µM
GI50 (A498): 25.1 µM
LC50 (A498): 91.2 µM
TGI (A498): 47.9 µM
GI50 (CAKI-1): 20 µM
LC50 (CAKI-1): > 100 µM
TGI (CAKI-1): 58.9 µM
GI50 (UO-31): 37.2 µM
LC50 (50% net cell death) (UO-31): > 100 µM
TGI (UO-31): > 100 µM
GI50 (MCF7): 35.5 µM
LC50 (MCF7): > 100 µM
TGI (MCF7): > 100 µM
GI50 (NCI/ADR-RES): 23.4 µM
LC50 (NCI/ADR-RES): > 100 µM
TGI (NCI/ADR-RES): 75.9 µM
GI50 (MDA-MB-231): 19.1 µM
LC50 (MDA-MB-231): > 100 µM
TGI (MDA-MB-231): 50.1 µM
GI50 (Hs-578T): 17.8 µM
CC50 (Hs-578T): 97.7 µM
TGI (Hs-578T): 41.7 µM
GI50 (BT-549): 16.6 µM
LC50 (BT-549): 72.4 µM
TGI (BT-549): 34.7 µM
MIC (Escherichia coli): 20 µg/mL (≈ 42.4 µM)
MIC (Pseudomonas aeruginosa): > 25 µg/mL
GI50 (MOLT-4): 19.5 µM
LC50 (MOLT-4): > 100 µM
TGI (MOLT-4): 57.5 µM
GI50 (NCI-H23): 17.4 µM
LC50 (NCI-H23): > 100 µM
TGI (NCI-H23): 42.7 µM
GI50 (NCI-H460): 35.5 µM
LC50 (NCI-H460): > 100 µM
TGI (NCI-H460): 100 µM
GI50 (HCT-116): 15.5 µM
LC50 (HCT-116): 53.7 µM
TGI (HCT-116): 28.8 µM
GI50 (SF-295): 30.2 µM
CC50 (SF-295): > 100 µM
TGI (SF-295): 77.6 µM

O=C(NNS(=O)(=O)c1ccc(F)cc1)c1cccnc1Nc1ccc(Cl)cc1Cl
GI50 (EKVX): 29.5 µM
LC50 (EKVX): > 100 µM
TGI (EKVX): > 100 µM
GI50 [1]: 32.4 µM
LC50 [1]: > 100 µM
TGI [1]: > 100 µM
GI50 (SK-MEL-2): 42.7 µM
LC50 (SK-MEL-2): > 100 µM
TGI (SK-MEL-2): > 100 µM
GI50 (SK-MEL-5): 25.1 µM
LC50 (SK-MEL-5): > 100 µM
TGI (SK-MEL-5): 85.1 µM
GI50 (OVCAR-5): 52.5 µM
CC50 (OVCAR-5): > 100 µM
TGI (OVCAR-5): > 100 µM
GI50 (SK-OV-3): 38 µM
CC50 (SK-OV-3): > 100 µM
TGI (SK-OV-3): > 100 µM
GI50 (A498): 17.4 µM
LC50 (A498): 77.6 µM
TGI (A498): 36.3 µM
GI50 (CAKI-1): 30.9 µM
LC50 (CAKI-1): > 100 µM
TGI (CAKI-1): > 100 µM
GI50 (MCF7): 31.6 µM
LC50 (MCF7): > 100 µM
TGI (MCF7): > 100 µM
GI50 (NCI/ADR-RES): 39.8 µM
LC50 (NCI/ADR-RES): > 100 µM
TGI (NCI/ADR-RES): > 100 µM
GI50 (MDA-MB-231): 28.8 µM
LC50 (MDA-MB-231): > 100 µM
TGI (MDA-MB-231): > 100 µM
GI50 (Hs-578T): 28.2 µM
CC50 (Hs-578T): > 100 µM
TGI (Hs-578T): > 100 µM
GI50 (BT-549): 36.3 µM
LC50 (BT-549): > 100 µM
TGI (BT-549): 100 µM
MIC (Escherichia coli): 15 µg/mL (≈ 32.9 µM)
MIC (Pseudomonas aeruginosa): > 25 µg/mL
GI50 (MOLT-4): 22.9 µM
LC50 (MOLT-4): > 100 µM
TGI (MOLT-4): > 100 µM
GI50 (NCI-H23): 36.3 µM
LC50 (NCI-H23): > 100 µM
TGI (NCI-H23): > 100 µM
GI50 (NCI-H460): 31.6 µM
LC50 (NCI-H460): > 100 µM
TGI (NCI-H460): > 100 µM
GI50 (HCT-116): 30.2 µM
LC50 (HCT-116): > 100 µM
TGI (HCT-116): > 100 µM
GI50 (SF-295): 37.2 µM
CC50 (SF-295): > 100 µM
TGI (SF-295): > 100 µM

CC(=O)Nc1ccc(S(=O)(=O)NNC(=O)c2cccnc2Nc2ccc(Cl)cc2)cc1
GI50 (RPMI-8226): 28.8 µM
LC50 (RPMI-8226): > 100 µM
TGI (RPMI-8226): > 100 µM
GI50 (EKVX): 49 µM
LC50 (EKVX): > 100 µM
TGI (EKVX): > 100 µM
GI50 [1]: 24 µM
LC50 [1]: > 100 µM
TGI [1]: > 100 µM
GI50 (SK-MEL-5): 5.62 µM
LC50 (SK-MEL-5): > 100 µM
TGI (SK-MEL-5): > 100 µM
GI50 (IGROV-1): 27.5 µM
CC50 (IGROV-1; [2]): > 100 µM
TGI (IGROV-1; read-out: Log TGI (converted)): > 100 µM
GI50 (SK-OV-3): 57.5 µM
CC50 (SK-OV-3): > 100 µM
TGI (SK-OV-3): > 100 µM
GI50 (A498): 18.6 µM
LC50 (A498): > 100 µM
TGI (A498): > 100 µM
GI50 (CAKI-1): 9.12 µM
LC50 (CAKI-1): > 100 µM
TGI (CAKI-1): > 100 µM
GI50 (UO-31): 91.2 µM
LC50 (50% net cell death) (UO-31): > 100 µM
TGI (UO-31): > 100 µM
GI50 (MCF7): 4.37 µM
LC50 (MCF7): > 100 µM
TGI (MCF7): > 100 µM
GI50 (MDA-MB-231): 41.7 µM
LC50 (MDA-MB-231): > 100 µM
TGI (MDA-MB-231): > 100 µM
GI50 (Hs-578T): 24 µM
CC50 (Hs-578T): > 100 µM
TGI (Hs-578T): > 100 µM
GI50 (BT-549): 25.1 µM
LC50 (BT-549): > 100 µM
TGI (BT-549): > 100 µM
MIC (Escherichia coli): 18 µg/mL (≈ 39.1 µM)
MIC (Pseudomonas aeruginosa): > 25 µg/mL
GI50 (MOLT-4): 50.1 µM
LC50 (MOLT-4): > 100 µM
TGI (MOLT-4): > 100 µM
GI50 (NCI-H460): 4.68 µM
LC50 (NCI-H460): > 100 µM
TGI (NCI-H460): > 100 µM
GI50 (NCI-H522): 6.46 µM
CC50 (NCI-H522; [2]): > 100 µM
TGI (NCI-H522; read-out: Log TGI (converted)): > 100 µM
GI50 (HCT-116): 7.24 µM
LC50 (HCT-116): > 100 µM
TGI (HCT-116): > 100 µM
GI50 (SF-295): 3.47 µM
CC50 (SF-295): > 100 µM
TGI (SF-295): > 100 µM
